For assay [1], the target named is 5-hydroxytryptamine receptor 2A (Homo sapiens) (UniProt P28223). Kind of assay: Antagonist activity at human 5-HT2A receptor expressed in HEK293 cells assessed as inhibition of serotonin-induced receptor activation preincubated for 15 mins followed by serotonin addition and measured after 1 hr by TGFalpha shedding assay. The format is functional, cell-based. An outline of the steps: (§1)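 HEK293 cells were co-transfected with the receptor construct and alkaline phosphatase-tagged TGFα, then seeded in HBSS. Cells were pretreated 15 min with compound (0.1 nM–30 µM final), then given serotonin at final 1 µM (5-HT2A) or 0.1 µM (5-HT2B, 5-HT2C) for 1 h at 37 °C. Kb came from IC50 via the modified Gaddum equation.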
Sequence of 5-hydroxytryptamine receptor 2A (Homo sapiens) (P28223 whole entry): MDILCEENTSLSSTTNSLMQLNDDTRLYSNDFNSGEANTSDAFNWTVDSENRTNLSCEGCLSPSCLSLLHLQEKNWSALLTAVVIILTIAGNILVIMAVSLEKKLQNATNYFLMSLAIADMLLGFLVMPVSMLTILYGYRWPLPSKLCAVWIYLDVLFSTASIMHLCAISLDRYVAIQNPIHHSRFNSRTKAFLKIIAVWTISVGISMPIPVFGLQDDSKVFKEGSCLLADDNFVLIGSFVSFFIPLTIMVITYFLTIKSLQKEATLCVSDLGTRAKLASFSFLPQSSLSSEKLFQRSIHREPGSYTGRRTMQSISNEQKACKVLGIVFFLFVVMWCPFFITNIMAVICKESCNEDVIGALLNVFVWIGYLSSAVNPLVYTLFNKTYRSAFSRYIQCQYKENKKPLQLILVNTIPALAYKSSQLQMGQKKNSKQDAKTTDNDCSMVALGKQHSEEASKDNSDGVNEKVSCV

Assay [2] has as its target 5-hydroxytryptamine receptor 2B (Homo sapiens) (UniProt P41595). The experiment in a line: Antagonist activity at human 5-HT2B receptor expressed in HEK293 cells assessed as inhibition of serotonin-induced receptor activation preincubated for 15 mins followed by serotonin addition and measured after 1 hr by TGFalpha shedding assay. The format is functional, cell-based. The method, boiled down:
as §1

For assay [3], the target named is T1, 5-hydroxytryptamine receptor 2C (Homo sapiens) (UniProt P28335).
T1 sequence (whole entry): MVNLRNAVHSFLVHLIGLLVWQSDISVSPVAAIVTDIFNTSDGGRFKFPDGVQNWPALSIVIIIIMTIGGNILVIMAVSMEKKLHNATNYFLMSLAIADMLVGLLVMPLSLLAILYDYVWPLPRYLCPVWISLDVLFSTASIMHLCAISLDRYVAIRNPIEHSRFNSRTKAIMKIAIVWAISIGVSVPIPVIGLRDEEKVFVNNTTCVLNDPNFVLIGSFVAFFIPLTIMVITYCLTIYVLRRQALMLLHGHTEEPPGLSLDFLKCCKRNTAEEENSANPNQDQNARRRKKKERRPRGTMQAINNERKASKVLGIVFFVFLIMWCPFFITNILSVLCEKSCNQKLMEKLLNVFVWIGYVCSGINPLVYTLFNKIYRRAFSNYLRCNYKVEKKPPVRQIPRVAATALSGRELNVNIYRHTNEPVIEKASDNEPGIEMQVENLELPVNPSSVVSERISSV
Kind of assay: Antagonist activity at human 5-HT2C receptor expressed in HEK293 cells assessed as inhibition of serotonin-induced receptor activation preincubated for 15 mins followed by serotonin addition and measured after 1 hr by TGFalpha shedding assay. The class given is functional, cell-based. The method, boiled down: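 HEK293 cells were co-transfected with the receptor construct and alkaline phosphatase-tagged TGFα, then seeded in HBSS. Cells were pretreated 15 min with compound (0.1 nM–30 µM final), then given serotonin at final 1 µM (5-HT2A) or 0.1 µM (5-HT2B, 5-HT2C) for 1 h at 37 °C. Readout was supernatant/total AP activity (p-nitrophenol, 405 nm), normalised to maximal agonist response, in triplicate. Kb came from IC50 via the modified Gaddum equation.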

Assay [4] is filed under the species Homo sapiens. Kind of assay: Selectivity ratio of Kb for human 5-HT2B receptor to Kb for human 5-HT2A receptor. An outline of the steps:
(§2)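 Ratio of the Kb at receptor Y to the Kb at receptor X. Each Kb came from TGFα-shedding antagonist curves in transfected HEK293 cells, converted from IC50 with the modified Gaddum equation IC50/([A]/EC50 − 1).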

Assay [5] addresses Serotonin 2 receptors; 5-HT2a & 5-HT2c (Homo sapiens) (UniProt P28223+P28335). The experiment in a line: Selectivity ratio of Kb for human 5-HT2C receptor to Kb for human 5-HT2A receptor. The method, boiled down:
as §2

For assay [6], the species on record is Homo sapiens. Kind of assay: Selectivity ratio of Kb for human 5-HT2B receptor to Kb for human 5-HT2C receptor. The method, boiled down: as §2
For assay [7], the species on record is Homo sapiens. The experiment in a line: Selectivity ratio of Kb for human adrenergic alpha1B receptor to Kb for human adrenergic alpha1A receptor. An outline of the steps: as §2
The species entered for assay [8] is Homo sapiens. Kind of assay: Selectivity ratio of Kb for human adrenergic alpha1D receptor to Kb for human adrenergic alpha1A receptor. An outline of the steps:
as §2

Assay [9] is filed under the species Homo sapiens. The experiment in a line: Selectivity ratio of Kb for human adrenergic alpha1D receptor to Kb for human adrenergic alpha1B receptor. An outline of the steps:
as §2

The species named for assay [10] is Homo sapiens. The experiment in a line: Selectivity ratio of Kb for human adrenergic alpha1A receptor to Kb for human 5-HT2A receptor. The method, boiled down:
as §2

In assay [11] the target is T2, Alpha-1A adrenergic receptor (Homo sapiens) (UniProt P35348).
T2 sequence (whole entry): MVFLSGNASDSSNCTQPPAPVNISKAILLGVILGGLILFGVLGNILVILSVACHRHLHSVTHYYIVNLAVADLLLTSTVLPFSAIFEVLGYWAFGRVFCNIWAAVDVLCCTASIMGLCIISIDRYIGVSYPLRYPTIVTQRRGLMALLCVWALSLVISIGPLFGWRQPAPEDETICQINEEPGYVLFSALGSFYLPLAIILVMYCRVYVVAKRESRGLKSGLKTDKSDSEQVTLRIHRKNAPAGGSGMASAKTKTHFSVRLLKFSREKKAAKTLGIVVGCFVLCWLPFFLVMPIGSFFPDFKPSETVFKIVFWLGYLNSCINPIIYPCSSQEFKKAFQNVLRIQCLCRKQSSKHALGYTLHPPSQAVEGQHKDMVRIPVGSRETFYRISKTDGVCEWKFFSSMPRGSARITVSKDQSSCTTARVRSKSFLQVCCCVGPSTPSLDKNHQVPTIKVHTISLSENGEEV
The experiment in a line: Antagonist activity at human adrenergic alpha1A receptor expressed in HEK293 cells assessed as inhibition of noradrenaline-induced receptor activation preincubated for 15 mins followed by noradrenaline addition and measured after 1 hr by TGFalpha shedding assay.

Assay [12] concerns the target T3, Alpha-1B adrenergic receptor (Homo sapiens) (UniProt P35368).
T3 sequence (whole entry): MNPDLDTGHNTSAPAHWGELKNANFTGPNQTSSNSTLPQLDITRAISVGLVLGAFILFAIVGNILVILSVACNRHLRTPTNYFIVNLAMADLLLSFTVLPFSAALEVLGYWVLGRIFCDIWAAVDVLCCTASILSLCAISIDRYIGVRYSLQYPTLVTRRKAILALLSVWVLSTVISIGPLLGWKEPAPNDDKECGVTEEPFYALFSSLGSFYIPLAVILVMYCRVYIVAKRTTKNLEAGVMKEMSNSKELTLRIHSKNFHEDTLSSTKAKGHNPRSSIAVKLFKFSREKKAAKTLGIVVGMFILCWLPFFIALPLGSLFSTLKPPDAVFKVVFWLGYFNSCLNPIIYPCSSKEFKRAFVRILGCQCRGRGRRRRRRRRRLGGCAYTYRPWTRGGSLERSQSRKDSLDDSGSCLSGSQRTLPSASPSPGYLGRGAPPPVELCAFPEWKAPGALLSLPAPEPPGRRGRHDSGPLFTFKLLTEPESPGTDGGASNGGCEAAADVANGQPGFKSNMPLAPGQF
Kind of assay: Antagonist activity at human adrenergic alpha1B receptor expressed in HEK293 cells assessed as inhibition of noradrenaline-induced receptor activation preincubated for 15 mins followed by noradrenaline addition and measured after 1 hr by TGFalpha shedding assay.

The target in assay [13] is T4, Alpha-1D adrenergic receptor (Homo sapiens) (UniProt P25100).
T4 sequence (whole entry): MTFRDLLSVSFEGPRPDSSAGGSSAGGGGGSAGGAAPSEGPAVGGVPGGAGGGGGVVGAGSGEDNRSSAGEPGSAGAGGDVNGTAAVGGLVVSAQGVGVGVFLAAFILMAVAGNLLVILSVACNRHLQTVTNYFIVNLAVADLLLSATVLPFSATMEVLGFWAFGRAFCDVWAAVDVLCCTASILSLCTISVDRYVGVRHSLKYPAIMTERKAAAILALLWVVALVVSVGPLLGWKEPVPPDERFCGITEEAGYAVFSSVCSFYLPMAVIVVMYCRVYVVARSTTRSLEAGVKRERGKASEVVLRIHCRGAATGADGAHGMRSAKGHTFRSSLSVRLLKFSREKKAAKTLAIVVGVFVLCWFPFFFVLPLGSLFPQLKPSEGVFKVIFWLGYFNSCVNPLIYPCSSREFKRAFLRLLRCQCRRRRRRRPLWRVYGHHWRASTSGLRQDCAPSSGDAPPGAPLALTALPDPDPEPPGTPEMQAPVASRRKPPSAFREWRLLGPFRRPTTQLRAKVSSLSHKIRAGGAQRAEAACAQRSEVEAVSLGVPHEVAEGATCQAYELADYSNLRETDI
Kind of assay: Antagonist activity at human adrenergic alpha1D receptor expressed in HEK293 cells assessed as inhibition of noradrenaline-induced receptor activation preincubated for 15 mins followed by noradrenaline addition and measured after 1 hr by TGFalpha shedding assay.

Assay [14] is filed under the species Homo sapiens. The experiment in a line: Selectivity ratio of Kb for human adrenergic alpha1B receptor to Kb for human 5-HT2A receptor. The method, boiled down:
as §2

Assay [15] is filed under the species Homo sapiens. The experiment in a line: Selectivity ratio of Kb for human adrenergic alpha1D receptor to Kb for human 5-HT2A receptor. An outline of the steps: as §2
The species entered for assay [16] is Homo sapiens. Kind of assay: Selectivity ratio of Kb for human adrenergic alpha1A receptor to Kb for human 5-HT2C receptor. The method, boiled down: as §2
Assay [17] is filed under the species Homo sapiens. Kind of assay: Selectivity ratio of Kb for human adrenergic alpha1B receptor to Kb for human 5-HT2C receptor. An outline of the steps:
as §2

Assay [18] is filed under the species Homo sapiens. Kind of assay: Selectivity ratio of Kb for human adrenergic alpha1D receptor to Kb for human 5-HT2C receptor. An outline of the steps: as §2
For assay [19], the target named is T5, Alpha-1A adrenergic receptor (Homo sapiens, UniProt P35348).
T5 sequence (P35348 whole entry): T2 sequence (whole entry)
Kind of assay: Displacement of [125I]-HEAT from human adrenergic alpha1A receptor expressed in rat-1 cells. The format is cell-based. On the technique in general: Displacement assays read how much labelled ligand stays bound in the presence of the test substance.

In assay [20] the target is T6, Alpha-1B adrenergic receptor (Homo sapiens, UniProt P35368).
T6 sequence (P35368 whole entry): T3 sequence (whole entry)
The experiment in a line: Displacement of [125I]-HEAT from human adrenergic alpha1B receptor expressed in rat-1 cells. The class given is cell-based.

The target in assay [21] is T7, Alpha-1D adrenergic receptor (Homo sapiens, UniProt P25100).
T7 sequence (P25100 whole entry): T4 sequence (whole entry)
Kind of assay: Displacement of [125I]-HEAT from human adrenergic alpha1D receptor expressed in rat-1 cells. The format is cell-based.

Sequence of Serotonin 2 receptors; 5-HT2a & 5-HT2c (Homo sapiens) (P28223 whole entry, looked up, one chain of several): as the sequence (P28223 whole entry) above
Sequence of 5-hydroxytryptamine receptor 2B (Homo sapiens) (P41595 whole entry): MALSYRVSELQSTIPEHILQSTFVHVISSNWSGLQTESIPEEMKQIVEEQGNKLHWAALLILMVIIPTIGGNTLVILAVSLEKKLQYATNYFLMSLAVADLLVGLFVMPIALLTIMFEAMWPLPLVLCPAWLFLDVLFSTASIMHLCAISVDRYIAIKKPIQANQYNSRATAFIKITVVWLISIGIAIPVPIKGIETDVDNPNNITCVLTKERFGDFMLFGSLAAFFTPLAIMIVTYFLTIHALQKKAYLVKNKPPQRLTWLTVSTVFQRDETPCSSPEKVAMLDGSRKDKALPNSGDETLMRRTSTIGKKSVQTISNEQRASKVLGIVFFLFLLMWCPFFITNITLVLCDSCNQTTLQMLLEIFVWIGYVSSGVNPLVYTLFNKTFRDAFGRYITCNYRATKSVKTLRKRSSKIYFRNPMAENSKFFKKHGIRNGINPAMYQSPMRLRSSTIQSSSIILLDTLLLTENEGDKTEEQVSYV

As usually defined, the Kb is the affinity of an antagonist, worked out from how it opposes an agonist. Broadly, the pKb is the negative decadic logarithm of the Kb, by convention in mol/L. `COc1cc2c3c(c1OC)-c1ccccc1C[C@@H]3N(C)CC2`: the Kb in assay [1] was 84.3 nM; in assay [2], 41.7 nM; in assay [3] it was 30.9 nM; in assay [11] it was 67.1 nM; in assay [12], 316 nM; in [13], 116 nM. In addition, the negative-log Kb (pKb) in [1] is 6.85 to 7.07; in [2] it was 7.38; in [3] it was 7.51; in [11], 6.91 to 7.17; in assay [12] it was 6.5; in [13] it was 6.94. In addition, the Selectivity ratio was 0.5 in [4]; 0.4 in assay [5]; 1 in assay [6]; 5 in [7]; 2 in [8]; 0.4 in assay [9]. Also, the Selectivity ratio in assay [10] turned out to be 1.

Consider `CN1CCc2cc3c(c4c2[C@@H]1Cc1ccccc1-4)OCO3`, for which the Kb in assay [1] was determined as 42.9 nM; in assay [2], 92.7 nM; in assay [3], 76.9 nM; in [11] it was 86 nM; in assay [12], 154 nM; in assay [13], 92.2 nM. Besides, the pKb in [1] was 7.06 to 7.37; in [2] it was 7.03; in [3] it was 7.12; in [11], 6.62 to 7.07; in assay [12], 6.81; in [13], 7.04. In addition, the Selectivity ratio in assay [4] is 2; in assay [5], 2; in [6], 1; in assay [7] it was 2; in assay [8] it was 1; in assay [9], 0.6. Also, the Selectivity ratio in assay [10] is 3.

With `COc1cc2c3c(c1OC)-c1ccccc1C[C@H]3N(C)CC2`, the Kb in [1] is 65.3 nM; in assay [2], 31 nM; in assay [3] it was 36.4 nM; in [11], 37.8 nM; in assay [12], 60.6 nM; in assay [13], 165 nM. For the same molecule, the pKb in assay [1] was 7.18 to 7.26; in assay [2] it was 7.51; in [3], 7.44; in assay [11] it was 7.31 to 7.42; in assay [12], 7.22; in [13], 6.78. Also, the Selectivity ratio in assay [4] amounted to 0.5; in assay [5] it was 0.6; in assay [6] it was 1; in assay [7], 2; in [8] it was 4; in assay [9] it was 3. Further, the Selectivity ratio in assay [10] was 1.

For orientation: Ki means the equilibrium dissociation constant of an inhibitor or competing ligand from its target. `CN1CCc2cc3c(c4c2[C@H]1Cc1ccccc1-4)OCO3`: the Kb in assay [1] stood at 10.8 nM; in assay [2], 84 nM; in assay [3] it was 15.1 nM; in assay [11], 338 nM; in assay [12] it was 266 nM; in assay [13] it was 46 nM. In addition, the pKb was 7.88 to 7.97 in assay [1]; 7.08 in [2]; 7.82 in [3]; 6.38 to 6.47 in assay [11]; 6.57 in assay [12]; 7.34 in assay [13]. The Selectivity ratio came to 8 in [4]; 1 in assay [5]; 6 in [6]; 0.8 in [7]; 0.1 in assay [8]; 0.2 in assay [9]. In addition, the Selectivity ratio in assay [10] was 32; in [14], 18 to 32; in [15], 3 to 4; in [16], 18 to 32; in assay [17], 18 to 32; in assay [18], 3 to 4. Besides, the Ki in assay [19] is 251 nM; in assay [20], 3160 nM; in assay [21] it was 631 nM.

For the origin of these results see ChEMBL document CHEMBL4257488, “Synthesis and evaluation of nuciferine and roemerine enantiomers as 5-HT2 and α1 receptor antagonists” (Medchemcomm, 2018).
